High-throughput results as filed in PubChem BioAssay.
Compounds with a hit are over-represented: about 5.3% of the library has one in this group of screens.
CSC inhib: cancer stem cell viability inhibitors, primary screen, luminescence. 300,000 compounds, 1.1% hits. inhibition, % at 7.5 µM. cancer stem cell-like cells viability. AID 2717, 2010; in the data active means inhibition above about 75%; inconclusive means no clear call, values can overlap the other calls; tested in HMLE shEcad cells
Mdm2 MdmX PPI: inhibitors of human Mdm2-MdmX association, primary screen, cell-based, luminescence, split luciferase, SaOS-2, uHTS; 330,000 compounds, 3% hits; Protein Mdm4 (Homo sapiens) + E3 ubiquitin-protein ligase Mdm2 (Homo sapiens), …; SaOS-2 split-luciferase Mdm2/MdmX complementation; inhibition, % at 8 µM;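 active means inhibition of at least 50% at 8 µM in the primary screen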
Target sequence (O15151 whole entry, looked up): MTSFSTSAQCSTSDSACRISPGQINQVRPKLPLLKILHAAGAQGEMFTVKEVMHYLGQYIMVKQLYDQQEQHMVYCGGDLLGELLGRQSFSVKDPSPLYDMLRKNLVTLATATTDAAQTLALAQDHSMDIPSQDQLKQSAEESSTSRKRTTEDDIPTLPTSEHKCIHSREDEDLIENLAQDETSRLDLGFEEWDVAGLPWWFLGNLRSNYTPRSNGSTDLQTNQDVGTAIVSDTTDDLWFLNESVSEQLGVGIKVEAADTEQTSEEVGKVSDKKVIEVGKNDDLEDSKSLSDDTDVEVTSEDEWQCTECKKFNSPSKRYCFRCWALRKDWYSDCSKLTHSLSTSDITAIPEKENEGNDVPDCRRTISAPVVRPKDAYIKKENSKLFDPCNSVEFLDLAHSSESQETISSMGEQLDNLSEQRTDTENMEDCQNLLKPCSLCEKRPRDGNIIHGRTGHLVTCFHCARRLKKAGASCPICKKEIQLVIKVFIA
Target sequence (Q00987 whole entry, looked up): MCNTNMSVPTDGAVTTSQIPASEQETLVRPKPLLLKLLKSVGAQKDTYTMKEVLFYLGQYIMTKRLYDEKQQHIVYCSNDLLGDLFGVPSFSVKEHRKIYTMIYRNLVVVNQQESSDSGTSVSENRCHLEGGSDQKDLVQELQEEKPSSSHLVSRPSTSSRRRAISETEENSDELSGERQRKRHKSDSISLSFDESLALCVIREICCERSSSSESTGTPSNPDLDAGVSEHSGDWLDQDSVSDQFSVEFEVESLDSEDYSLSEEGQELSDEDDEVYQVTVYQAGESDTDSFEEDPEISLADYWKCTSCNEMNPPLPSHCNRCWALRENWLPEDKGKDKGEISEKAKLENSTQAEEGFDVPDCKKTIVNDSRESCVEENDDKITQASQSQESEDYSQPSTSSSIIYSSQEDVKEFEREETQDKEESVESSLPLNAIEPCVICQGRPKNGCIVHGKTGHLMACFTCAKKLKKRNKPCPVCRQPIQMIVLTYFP
Calb FLC: C. albicans growth inhibition with fluconazole, primary screen, CaCi-2 strain, Alamar Blue fluorescence; C. albicans CaCi-2 (fluconazole-resistant clinical isolate) + fluconazole, 48 h; 300,000 compounds, 0.57% hits; AID 1979, 2009; growth inhibition, % (concentration not given with the values);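 active means growth inhibition above about 58% in most replicates, limit read from the data, passing the limit was not always enough; inconclusive means exactly half the replicates above a set limit; inactive means most replicates below a set limit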;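 further: all wells also contain fluconazole at 8 µg/ml as a sub-toxic cotreatment; 0% = median of DMSO wells and 100% = median of geldanamycin control wells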
NLRP3 yeast inh: NALP3 inflammasome inhibitors in reconstituted yeast, primary screen, luminescence, uHTS; Yeast reconstituted NLRP3/ASC/caspase-1, beta-gal luminescence, 24 h; inhibition, % at 10 µM; 330,000 compounds, 0.39% hits; AID 2825, 2010;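 active means inhibition of 50% or more; inactive means inhibition below 50%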;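 further: plate controls were induced DMSO wells for no effect and uninduced yeast grown without galactose for full effect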
T cruzi inh: inhibitors of intracellular T. cruzi growth, primary screen, luminescence, NIH3T3 host cells | T. cruzi beta-gal in NIH3T3, 90 h | inhibition, % (concentration not given with the values) | 300,000 compounds, 1.4% hits;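 active means mean inhibition across valid replicates above about 55%, limit read from the data; inconclusive means mean below that limit but half or more replicates reach it; inactive means mean below it, under half of replicates reach it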;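 further: signal also drops with host cell toxicity which is not excluded here; 0% = plate median of DMSO wells and 100% = zero luminescence signal; higher percent means less beta-gal luminescence so fewer parasites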
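Test system: β-gal T. cruzi (Tulahuen C4) inside NIH/3T3 cells / Quantity: 5,000 cells/well / Measured by: luminescence from GalScreen with 0.05% NP40, read after 60 min / Medium: DMEM plus 2% FBS / Measure: parasite load inhibition, % / Reagent: Tulahuen C4 trypomastigotes, 5000/well / Schedule: co-culture of at least 90 h after 3 h attachment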
Beta cell apopt: inhibitors of cytokine-induced beta cell apoptosis, primary screen, luminescence. INS-1E cytokine-induced death, ATP luminescence, 48 h; percent of positive-control rescue, neutral wells zero. protection from apoptosis, % (concentration not given with the values). 300,000 compounds, 0.8% hits. AID 435005, 2010;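 active means Every replicate reaches about 75%, or at least half do and their mean reaches it too, limit read from the data; inconclusive means At least half of replicates reach the limit but their mean does not; inactive means Under half of replicates reach the limit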;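 further: 0% = cytokine-treated negative control wells and 100% = positive control rescue; higher means more ATP so stronger rescue from cytokine killing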
Mdm2 MdmX conf: Mdm2-MdmX complex disruptors, retested hits, confirmation, luminescence, single concentration. shares compounds with Mdm2 MdmX PPI. Mdm2-MdmX binding, luminescent assay. inhibition, % at 8 µM. 10,000 compounds, 55% hits. AID 489028, 2010; in the data active means inhibition above about 40%
FLuc counter: full-length luciferase signal inhibition, confirmation, counter-screen for Mdm2/MdmX interaction inhibitor project, cell-based, single concentration, SaOS-2 | shares compounds with Mdm2 MdmX PPI | SaOS-2 full-length luciferase counterscreen, luminescence | inhibition, % at 8 µM | 6,200 compounds, 77% hits | AID 504607, 2011;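 active means mean inhibition at 8 µM reaching about 37%, which flags the compound as non-specific, limit read from the data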;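 further: p53-null SaOS-2 cells with luciferase driven by a doxycycline-inducible promoter; compound on cells about two nights before reading with doxycycline added after day one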
Active calls of the source: *; ? = inconclusive; . = no result shown.

SMILES	CSC inhib	Mdm2 MdmX PPI	Calb FLC	NLRP3 yeast inh	T cruzi inh	Beta cell apopt	Mdm2 MdmX conf	FLuc counter
Cc1ccc(C(=O)NCC(=O)Nc2cccc(S(=O)(=O)NC3=NCCCCC3)c2)cc1C	-22.8	8.9	-11.4	5.5	15.7	-4.1	.	.
Cc1c(C(=O)N2CCOCC2)[nH]c2c1C(=O)CC(c1ccccc1Cl)C2 (centres undefined)	46.8	72.8*	5.1	11.5	-37.3	8.6	55.8*	59.1*
CCOc1ccc(NC(=O)Cn2nnc(C(=O)NCc3ccc4c(c3)OCO4)c2N)cc1	-4.3	51.9*	1.1	8.3	5.2	.	18.0	.
Cc1ccc(-c2nnc(N3CCN(c4ccccn4)CC3)c3ccccc23)cc1	14.5	56.9*	31.5	2.7	29.3	26.0	53.6*	48.3*
CCc1ccc(/C=N/NC(=O)c2cc(-c3cccc([N+](=O)[O-])c3)n[nH]2)cc1	68.6	62.3*	-2.5	15.5	-38.6	29.0	61.6*	70.5*
O=C(CNS(=O)(=O)c1ccc(Cl)c(C(F)(F)F)c1)NC1CCCCCC1	.	10.2	.	15.7	.	-0.3	.	.
CCOc1ccc2oc(=O)cc(CN3CCN(C(=O)c4ccco4)CC3)c2c1	-17.0	7.9	9.6	3.9	17.9	-2.5	.	.
COc1ccc(Cc2c(C)nc(N)nc2Cl)cc1	-5.7	6.1	-17.2	6.7	-13.1	-3.1	.	.
CC(=O)Nc1ccc(Nc2c([N+](=O)[O-])c(=O)n(-c3ccccc3)c3ccccc23)cc1	6.4	60.9*	-36.7	0.0	-25.2	-1.3	12.7	.
CCOC(=O)c1c(NC(=O)N/N=C/c2ccc(O)c(OC)c2)sc(C(C)=O)c1C	-4.0	68.2*	-2.1	5.3	-4.2	1.2	23.5	.
CN(Cc1ccccc1)Cc1nc2c([nH]1)c(=O)[nH]c(=O)n2C	-17.8	1.7	2.2	-0.8	-10.2	0.8	.	.
COC(=O)c1cc(NC(=S)Nc2cc(Cl)cc(Cl)c2)cc(C(=O)OC)c1	28.6	12.2	-50.1	3.0	21.3	-12.7	.	.
O=C1/C(=C/C=C/c2ccccc2)Oc2c1ccc(O)c2CN1CCN(CCO)CC1	46.5	37.1	3.3	12.9	-23.5	-9.7	.	.
Cc1ccc2c(c1)C(=O)C(=O)N2Cc1ccc(Br)cc1	.	65.7*	.	30.4	.	3.5	63.2*	73.7*
CCOC(=O)c1c(C)oc2cc(Br)c(OC(C)C(=O)OCC)cc12 (centres undefined)	.	20.3	15.9	5.7	-4.0	-2.6	.	.
COc1ccc(NS(=O)(=O)c2ccc3oc(SC)nc3c2)cc1	-4.6	0.0	-2.9	13.0	-18.1	1.9	.	.
C(=N\Nc1nc(Nc2ccccc2)nc(Nc2ccccc2)n1)/c1cccnc1	.	72.1*	-17.5	10.7	42.9	19.4	50.7*	81.1*
CSCc1cc(N2CCOCC2)nc(SCc2ccc(Cl)c(Cl)c2)n1	23.0	19.5	18.1	31.2	29.8	2.9	.	.
Cn1c(N)c(C(=O)COC(=O)c2ccccc2C(=O)c2ccccc2)c(=O)n(C)c1=O	.	-1.5	.	15.1	.	0.1	.	.
CSc1nc(N(C)NC(=O)c2ccc(Cl)cc2)c2ccccc2n1	19.8	62.2*	-1.7	9.4	21.6	32.2	56.5*	87.8*
COC(=O)c1ccc(NC(=S)NCCCN2CCCC2=O)cc1	-8.8	-0.8	18.7	-13.1	-8.6	0.5	.	.
COc1ccc(OC)c(-c2nnc3n2N=C(c2ccc(OC)c(OC4CCCC4)c2)CS3)c1	65.7	84.2*	.	15.9	.	9.9	74.7*	66.4*
COC(=O)Cn1ncn2c(cc3oc(C)cc32)c1=O	4.1	2.7	-2.2	13.8	-13.1	0.3	.	.
